Laboratory results as given in ChEMBL document CHEMBL4316637, “Highly Modified Lanostane Triterpenes from Fruiting Bodies of the Basidiomycete Tomophagus sp” (J Nat Prod, 2019).
Values after ≈ are worked out from the molar mass of the structure shown.

What was measured:
[1] = system: Mycobacterium tuberculosis; experiment: Antitubercular activity against Mycobacterium tuberculosis H37Ra by GFP based microplate assay; type: functional
Procedure, shortened: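 Whole-cell assay on M. tuberculosis H37Ra growth, read by green fluorescent protein signal in microplates; activity given as MIC in μg/mL.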

Plasmodium falciparum = experiment: Antimalarial activity against Plasmodium falciparum K1 infected in human type A+ erythrocytes incubated for 24 hrs followed by [G-3H]-hypoxanthine incorporation and measured after 18 hrs by liquid scintillation counting method; type: functional, organism-based
Procedure, shortened: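 P. falciparum K1 (multidrug-resistant strain), tested in duplicate with the microculture radioisotope technique; IC50 derived.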

Vero = experiment: Cytotoxicity against African green monkey Vero cells by GFP based microplate assay; type: cell-based; conditions: Chlorocebus sabaeus
Procedure, shortened: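 Vero cells (nonmalignant African green monkey kidney […]) tested with a green fluorescent protein microplate assay.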

Row | Compound | MIC [1] [µg/mL] | IC50 (Plasmodium falciparum) [µM] | IC50 (Vero) [µM]
1 | COC(=O)CC[C@]1(COC(C)=O)C2=CC[C@]3(C)[C@@H]([C@H](C)[C@@H]4CC=C(C)C(=O)O4)CC[C@@]3(C)C2=CC[C@H]1C(C)(C)O | 50 (≈ 89.8 µM) | 8.1 | 32
2 | Cc1c2ccncc2c(C)c2c1[nH]c1ccccc12 [ELLIPTECINE] | – | – | 3.1
3 | CC1=CC[C@@H]([C@@H](C)[C@H]2CC[C@@]3(C)C4=CC[C@H]5C(C)(C)OC[C@@]5(CCC(=O)O)C4=CC[C@]23C)OC1=O | > 50 | 5.1 | > 104
4 | CC1=CC[C@@H]([C@@H](C)[C@H]2C[C@@H](O)[C@@]3(C)C4=C(C=C5C=CC(=O)OC(C)(C)[C@@H]5CC4)[C@@H](O)C[C@]23C)OC1=O | > 50 | > 20 | > 101
5 | CC1=CC[C@@H]([C@@H](C)[C@H]2CC[C@@]3(C)C4=C(CC[C@]23C)[C@@]2(C)[C@H](O)C[C@H](O)C(C)(C)[C@@H]2CC4)OC1=O | > 50 | > 21 | > 106
6 | COC(=O)CC[C@]1(COC(C)=O)C2=CC[C@]3(C)[C@@H]([C@H](C)[C@H]4OC(=O)C(C)=C[C@@H]4O)CC[C@@]3(C)C2=CC[C@H]1C(C)(C)O | > 50 | 6.3 | 32
7 | CC1=CC[C@@H]([C@@H](C)[C@H]2C[C@@H](O)[C@@]3(C)C4=C(C=C5C=CC(=O)OC(C)(C)[C@@H]5CC4)CC[C@]23C)OC1=O | 50 (≈ 104 µM) | 12 | 42
8 | CC(=O)O[C@@H]1C[C@H]([C@H](C)[C@H]2OC(=O)C(C)=C[C@@H]2O)[C@@]2(C)CCC3=C(CC[C@@H]4C(=C3)C=CC(=O)OC4(C)C)[C@]12C | 50 (≈ 92.8 µM) | 7 | 22
9 | CC1=CC[C@@H]([C@@H](C)[C@H]2CC[C@@]3(C)C4=C(CC[C@]23C)[C@@]2(C)CC[C@H](O)C(C)(C)[C@@H]2CC4)OC1=O | > 50 | > 22 | > 110
10 | CC(=O)O[C@@H]1C[C@H]([C@H](C)[C@@H]2CC=C(C)C(=O)O2)[C@@]2(C)CC(=O)C3=C(CC[C@@H]4C(=C3)C=CC(=O)OC4(C)C)[C@]12C | 50 (≈ 93.2 µM) | 10 | 92
11 | CC(=O)O[C@]12CCC(=O)OC(C)(C)[C@@H]1CCC1=C2CC[C@]2(C)[C@@H]([C@H](C)[C@H]3OC(=O)C(C)=C[C@@H]3O)CC[C@@]12C | > 50 | > 18 | > 92
12 | CC(=O)OC(C)(C)[C@@H]1CC=C2C(=CC[C@]3(C)[C@@H]([C@H](C)[C@H]4OC(=O)C(C)=C[C@@H]4O)CC[C@@]23C)[C@@]12CCC(=O)OC2 | > 50 | > 18 | > 92
13 | CC1=CC[C@@H]([C@@H](C)[C@H]2CC[C@@]3(C)C4=C(CC[C@]23C)C[C@@]2(O)C=CC(=O)OC(C)(C)[C@@H]2CC4)OC1=O | > 50 | 19 | 45
14 | CC1=CC[C@]2(OC1=O)O[C@H]1O[C@H]3C[C@@]14[C@H](CC[C@@]4(C)C1=C3C=C3C=CC(=O)OC(C)(C)[C@@H]3CC1)[C@@H]2C | > 50 | > 20 | > 102
15 | CC(=O)OC[C@]12CC[C@H](O)C(C)(C)[C@@H]1CCC1=C2CC[C@]2(C)[C@@H]([C@H](C)[C@@H]3CC=C(C)C(=O)O3)CC[C@@]12C | > 50 | > 20 | > 98
16 | CC1=CC[C@@H]([C@@H](C)[C@H]2C[C@@H](O)[C@@]3(C)C4=C(C=C5C=CC(=O)O[C@@]5(C(C)(C)O)CC4)CC[C@]23C)OC1=O | > 50 | > 20 | > 101
17 | CC(=O)OC[C@]12CC[C@H](O)C(C)(C)[C@@H]1CCC1=C2CC[C@]2(C)[C@@H]([C@H](C)[C@H]3OC(=O)C(C)=C[C@@H]3O)CC[C@@]12C | > 50 | 6.6 | 34
18 | COC(=O)CC[C@]1(COC(C)=O)C2=C(CC[C@H]1C(C)(C)O)[C@]1(C)CC[C@H]([C@H](C)[C@@H]3CC=C(C)C(=O)O3)[C@@]1(C)CC2 | 12.5 (≈ 22.4 µM) | 15 | 11
19 | CC1=CC[C@@H]([C@@H](C)[C@H]2CC[C@@]3(C)[C@@]45CC[C@@H](C(C)(C)O4)[C@]4(CCC(=O)OC4)C5=CC[C@]23C)OC1=O | > 50 | > 21 | 98
20 | CC1=CC[C@@H]([C@@H](C)[C@H]2CC[C@@]3(C)C4=C(C=C5C=CC(=O)OC(C)(C)[C@@H]5CC4)CC[C@]23C)OC1=O | > 50 | 18 | > 108

Row | Compound | MIC [1] [µg/mL] | IC50 (Plasmodium falciparum) [µM] | IC50 (Vero) [µM]
21 | CC1=C[C@H](O)[C@@H]([C@@H](C)[C@H]2C[C@@H](O)[C@@]3(C)C4=C(C=C5C=CC(=O)OC(C)(C)[C@@H]5CC4)CC[C@]23C)OC1=O | > 50 | > 20 | 39
22 | CC1=CC[C@@]2(OC1=O)O[C@H]1O[C@H]3C[C@@]14[C@H](CC[C@@]4(C)C1=C3C=C3C=CC(=O)OC(C)(C)[C@@H]3CC1)[C@@H]2C | > 50 | > 20 | > 102
23 | CC(=O)O[C@@H]1C[C@H]([C@H](C)[C@@H]2CC=C(C)C(=O)O2)[C@@]2(C)CCC3=C(CC[C@@H]4C(=CCC(=O)OC4(C)C)C3)[C@]12C | > 50 | 12 | 94
24 | CC(=O)O[C@@H]1C[C@H]([C@H](C)[C@@H]2CC=C(C)C(=O)O2)[C@@]2(C)CCC3=C(CC[C@]4(C(C)(C)O)OC(=O)C=CC4=C3)[C@]12C | > 50 | > 19 | 33
25 | NNC(=O)c1ccncc1 [ISONIAZID] | 0.047 (≈ 0.343 µM) | – | –
26 | CC(=O)O[C@@H]1C[C@H]([C@H](C)[C@H]2OC(=O)C(C)=C[C@@H]2O)[C@@]2(C)CC(=O)C3=C(CC[C@@H]4C(=C3)C=CC(=O)OC4(C)C)[C@]12C | > 50 | > 18 | > 90
27 | CC(=O)[C@H]1C[C@@H](O)[C@@]2(C)C3=C(C=C4C=CC(=O)OC(C)(C)[C@@H]4CC3)CC[C@]12C | > 50 | > 26 | > 130
28 | CC(=O)O[C@@H]1C[C@H]([C@H](C)[C@@H]2CC=C(C)C(=O)O2)[C@@]2(C)C[C@H](O)C3=C(CC[C@H]4C(C)(C)OC(=O)C=C[C@]45O[C@@H]35)[C@]12C | > 50 | > 18 | > 90
29 | CC(=O)O[C@@H]1C[C@H]([C@H](C)[C@@H]2CC=C(C)C(=O)O2)[C@@]2(C)C[C@H](O)C3=C(CC[C@@H]4C(=C3)C=CC(=O)OC4(C)C)[C@]12C | > 50 | > 19 | 34
30 | CC(=O)O[C@]12CCC(=O)OC(C)(C)[C@@H]1CCC1=C2CC[C@]2(C)[C@@H]([C@H](C)[C@@H]3CC=C(C)C(=O)O3)CC[C@@]12C | > 50 | > 19 | > 95
31 | CC(=O)OC[C@]12CCC(=O)C(C)(C)[C@@H]1CCC1=C2CC[C@]2(C)[C@@H]([C@H](C)[C@@H]3CC=C(C)C(=O)O3)CC[C@@]12C | > 50 | > 20 | > 98
32 | C[C@H]1[C@@H](O)O[C@@H]2O[C@@]3(C)CC[C@H]4[C@H](C)CC[C@@H]1[C@@]24OO3 [ARTENIMOL] | – | 0.0028 | –
33 | CC(=O)OC(C)(C)[C@@H]1CC=C2C(=CC[C@]3(C)[C@@H]([C@H](C)[C@@H]4CC=C(C)C(=O)O4)CC[C@@]23C)[C@@]12CCC(=O)OC2 | 50 (≈ 95.3 µM) | 7.7 | 38
34 | CC1=CC[C@@H]([C@@H](C)[C@H]2CC[C@@]3(C)C4=C(CC[C@]23C)[C@@]2(CO)CC[C@H](O)C(C)(C)[C@@H]2CC4)OC1=O | > 50 | > 21 | > 106
35 | CC(=O)OC[C@@]1(CCC(=O)O)C2=CC[C@]3(C)[C@@H]([C@H](C)[C@@H]4CC=C(C)C(=O)O4)CC[C@@]3(C)C2=CC[C@H]1C(C)(C)O | > 50 | 5.5 | 88
36 | CC1=C[C@H](O)[C@@H]([C@@H](C)[C@H]2CC[C@@]3(C)C4=C(CC[C@]23C)[C@@]2(C)CC[C@H](O)C(C)(C)[C@@H]2CC4)OC1=O | > 50 | > 21 | 36
37 | CC(=O)O[C@@H]1C[C@H]([C@H](C)[C@H]2OC(=O)C(C)=C[C@@H]2O)[C@@]2(C)C[C@H](O)C3=C(CC[C@@H]4C(=C3)C=CC(=O)OC4(C)C)[C@]12C | > 50 | > 18 | > 90
38 | CC(=O)O[C@@H]1C[C@H]([C@H](C)[C@@H]2CC=C(C)C(=O)O2)[C@@]2(C)CCC3=C(CC[C@@H]4C(=C3)C=CC(=O)OC4(C)C)[C@]12C | > 50 | 18 | 11
39 | CC(=O)O[C@]12CCC(=O)OC(C)(C)[C@@H]1CC=C1[C@]3(C)CC[C@H]([C@H](C)[C@@H]4CC=C(C)C(=O)O4)[C@@]3(C)C[C@H]3O[C@@]132 | > 50 | > 18 | > 92
40 | CC(=O)[C@H]1C[C@@H](O)[C@@]2(C)C3=C(C=C4C=CC(=O)OC(C)(C)[C@@H]4CC3)[C@@H](O)C[C@]12C | > 50 | > 25 | > 125
